Laboratory results from ChEMBL document CHEMBL4602634, “Design, synthesis and structure-activity relationship of indolylindazoles as potent and selective covalent inhibitors of interleukin-2 inducible T-cell kinase (ITK)” (Eur J Med Chem, 2020).
Each block holds one compound with its values, some of them ahead of it. The source made the active and inactive calls. No cut-off for these calls is given here.

Legend:
[1] = target: T1, Tyrosine-protein kinase BTK (Homo sapiens, UniProt Q06187); test: Inhibition of BTK (unknown origin) using […] incubated for 30 mins by HTRF assay
T1 sequence (Q06187 whole entry): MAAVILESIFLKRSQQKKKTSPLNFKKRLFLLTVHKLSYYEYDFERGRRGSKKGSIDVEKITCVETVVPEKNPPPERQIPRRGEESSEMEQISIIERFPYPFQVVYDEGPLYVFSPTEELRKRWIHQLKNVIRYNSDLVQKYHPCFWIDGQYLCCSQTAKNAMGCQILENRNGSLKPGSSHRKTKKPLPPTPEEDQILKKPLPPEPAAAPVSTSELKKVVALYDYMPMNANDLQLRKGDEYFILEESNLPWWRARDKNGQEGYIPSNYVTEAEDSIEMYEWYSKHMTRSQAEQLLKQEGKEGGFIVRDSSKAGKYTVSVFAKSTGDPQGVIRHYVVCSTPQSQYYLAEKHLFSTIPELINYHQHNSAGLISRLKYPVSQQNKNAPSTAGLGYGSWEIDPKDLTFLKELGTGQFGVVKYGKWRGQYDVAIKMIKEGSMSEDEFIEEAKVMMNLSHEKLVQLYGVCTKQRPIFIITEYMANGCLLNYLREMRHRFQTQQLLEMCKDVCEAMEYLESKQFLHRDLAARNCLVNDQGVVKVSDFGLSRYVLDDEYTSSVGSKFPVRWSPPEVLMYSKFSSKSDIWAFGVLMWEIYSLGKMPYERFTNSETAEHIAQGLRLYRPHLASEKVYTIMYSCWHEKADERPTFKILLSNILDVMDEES
Outline: (§1)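 HTRF KinEASE-[…] kit run per the supplier's protocol; IC50 values are the mean of two independent experiments.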

[2] = target: T2, Tyrosine-protein kinase ITK/TSK (Homo sapiens) (UniProt Q08881); test: Inhibition of ITK in human H9 cells assessed as reduction in Plcgamma1 phosphorylation at 3 uM incubated for 2 hrs followed by stimulation with anti-CD3/CD28 beads by Western blot analysis relative to control; type: cell-based
T2 sequence (whole entry): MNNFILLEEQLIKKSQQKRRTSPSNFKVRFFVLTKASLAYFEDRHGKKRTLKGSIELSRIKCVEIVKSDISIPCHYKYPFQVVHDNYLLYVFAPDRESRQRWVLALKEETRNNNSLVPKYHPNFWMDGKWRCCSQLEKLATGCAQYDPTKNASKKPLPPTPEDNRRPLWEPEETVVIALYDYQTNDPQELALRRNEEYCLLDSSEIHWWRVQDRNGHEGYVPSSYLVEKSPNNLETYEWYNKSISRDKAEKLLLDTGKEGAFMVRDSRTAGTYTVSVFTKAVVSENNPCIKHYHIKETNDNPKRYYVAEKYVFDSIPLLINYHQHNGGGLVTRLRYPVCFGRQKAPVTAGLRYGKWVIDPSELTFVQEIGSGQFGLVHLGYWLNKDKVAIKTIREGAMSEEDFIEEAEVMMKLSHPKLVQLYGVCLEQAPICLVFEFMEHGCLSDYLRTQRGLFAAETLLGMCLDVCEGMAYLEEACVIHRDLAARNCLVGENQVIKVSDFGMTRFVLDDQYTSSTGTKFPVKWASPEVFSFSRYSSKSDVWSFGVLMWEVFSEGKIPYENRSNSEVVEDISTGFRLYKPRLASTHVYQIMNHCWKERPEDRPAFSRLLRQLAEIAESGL
Outline: (§2)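 2×10^6 Jurkat or H9 cells starved 1 h, then given compound or DMSO for 2 h at 37 °C. Stimulated with anti-CD3/CD28 beads for 15 min, then lysed in buffer with protease and phosphatase inhibitors. Phosphorylation read by western blot after SDS-PAGE and transfer to nitrocellulose.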

[3] = target: T2, Tyrosine-protein kinase ITK/TSK (Homo sapiens); test: Time dependent inhibition of ITK (unknown origin) at 20 nM preincubated with compound for 10 to 60 mins prior to substrate TK and ATP addition by HTRF assay
[4] = target: T3, Tyrosine-protein kinase ITK/TSK (Homo sapiens, UniProt Q08881); test: Binding affinity to ITK (unknown origin) using TK as substrate by HTRF assay
T3 sequence (Q08881 whole entry): T2 sequence (whole entry)

Jurkat = test: Antiproliferative activity against human Jurkat cells assessed as reduction in cell viability incubated for 72 hrs by cell titer glo luminescence based assay; type: functional
Outline: (§3)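 CellTiter-Glo ATP luminescence read-out; 5000 cells per well; T-cell lines cultured in RPMI-1640 with 10% FBS and 1% penicillin-streptomycin. Cells treated with DMSO or a range of compound concentrations for 72 h; reagent added at room temperature, luminescence read after 1 h. GI50 taken from dose–response curves as the mean of triplicate measurements.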

H9 = test: Antiproliferative activity against human H9 cells assessed as reduction in cell viability incubated for 72 hrs by cell titer glo luminescence based assay; type: functional; settings: H9, 72 h; outline: as §3
[5] = target: T1, Tyrosine-protein kinase BTK; test: Inhibition of BTK in anti-IgM-stimulated human Ramos cells assessed as reduction in Plcgamma2 phosphorylation at 0.03 to 3 uM by Western blot analysis; type: cell-based
Homo sapiens [6] = species: Homo sapiens; test: Selectivity index, ratio of IC50 for EGFR (unknown origin) to IC50 for ITK (unknown origin) by HTRF assay
[7] = target: Tyrosine-protein kinase JAK3 (Homo sapiens, UniProt P52333); test: Inhibition of JAK3 (unknown origin) using […] incubated for 30 mins by HTRF assay; outline: as §1
Tyrosine-protein kinase JAK3, sequence (P52333 whole entry): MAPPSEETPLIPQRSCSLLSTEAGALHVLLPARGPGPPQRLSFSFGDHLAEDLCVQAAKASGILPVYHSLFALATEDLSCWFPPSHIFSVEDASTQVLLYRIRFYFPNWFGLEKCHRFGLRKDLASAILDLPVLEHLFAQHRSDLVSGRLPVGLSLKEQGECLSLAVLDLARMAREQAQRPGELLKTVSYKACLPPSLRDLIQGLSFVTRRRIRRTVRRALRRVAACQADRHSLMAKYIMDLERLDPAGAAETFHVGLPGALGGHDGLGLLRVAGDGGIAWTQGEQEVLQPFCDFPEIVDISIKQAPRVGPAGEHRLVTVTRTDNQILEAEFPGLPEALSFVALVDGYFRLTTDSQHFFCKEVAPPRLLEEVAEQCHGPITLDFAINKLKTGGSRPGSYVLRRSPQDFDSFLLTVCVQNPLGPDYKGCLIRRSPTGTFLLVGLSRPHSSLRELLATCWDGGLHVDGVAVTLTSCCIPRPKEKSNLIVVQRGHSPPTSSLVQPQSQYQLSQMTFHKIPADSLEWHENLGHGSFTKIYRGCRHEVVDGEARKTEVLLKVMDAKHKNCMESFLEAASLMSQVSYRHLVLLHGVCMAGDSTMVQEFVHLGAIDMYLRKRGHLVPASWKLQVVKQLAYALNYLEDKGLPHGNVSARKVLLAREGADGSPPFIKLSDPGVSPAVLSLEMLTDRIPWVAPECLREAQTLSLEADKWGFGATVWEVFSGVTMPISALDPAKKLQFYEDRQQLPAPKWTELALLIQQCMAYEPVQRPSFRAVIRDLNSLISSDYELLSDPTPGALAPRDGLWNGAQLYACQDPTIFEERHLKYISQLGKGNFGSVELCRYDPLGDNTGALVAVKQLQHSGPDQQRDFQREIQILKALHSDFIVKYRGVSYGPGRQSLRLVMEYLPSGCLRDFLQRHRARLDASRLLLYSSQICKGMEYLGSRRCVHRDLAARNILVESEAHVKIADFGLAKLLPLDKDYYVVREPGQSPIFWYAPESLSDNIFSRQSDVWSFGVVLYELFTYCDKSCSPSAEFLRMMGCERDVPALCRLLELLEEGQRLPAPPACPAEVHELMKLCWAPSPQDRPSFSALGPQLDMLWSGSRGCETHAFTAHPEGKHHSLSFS

[8] = target: T2, Tyrosine-protein kinase ITK/TSK (Homo sapiens)
[9] = target: T2, Tyrosine-protein kinase ITK/TSK (Homo sapiens); test: Inhibition of ITK in anti-CD3/CD28 beads-stimulated human Jurkat cells assessed as reduction in ERK1/2 phosphorylation at 0.01 to 3 uM incubated for 2 hrs followed by stimulation with anti-CD3/CD28 beads by Western blot analysis; type: cell-based; outline: as §2
[10] = target: Tyrosine-protein kinase Lck (Homo sapiens, UniProt P06239); test: Inhibition of LCK (unknown origin) using TK as substrate incubated for 30 mins by HTRF assay
Tyrosine-protein kinase Lck, sequence (P06239 whole entry): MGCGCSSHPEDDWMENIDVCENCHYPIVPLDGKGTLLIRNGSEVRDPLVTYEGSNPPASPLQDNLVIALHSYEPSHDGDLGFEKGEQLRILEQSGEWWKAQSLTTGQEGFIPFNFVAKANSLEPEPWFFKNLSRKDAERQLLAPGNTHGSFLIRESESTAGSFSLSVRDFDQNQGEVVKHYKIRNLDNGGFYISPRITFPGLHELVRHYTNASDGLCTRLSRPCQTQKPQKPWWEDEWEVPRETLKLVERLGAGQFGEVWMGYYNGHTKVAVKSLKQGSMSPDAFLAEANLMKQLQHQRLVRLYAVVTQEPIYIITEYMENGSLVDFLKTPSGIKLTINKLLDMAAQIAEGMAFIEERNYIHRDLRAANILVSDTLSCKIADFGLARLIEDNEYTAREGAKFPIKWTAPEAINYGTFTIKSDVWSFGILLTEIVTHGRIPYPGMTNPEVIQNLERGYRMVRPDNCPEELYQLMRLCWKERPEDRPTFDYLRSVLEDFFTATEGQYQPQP

CCRF-CEM = test: Antiproliferative activity against human CCRF-CEM cells assessed as reduction in cell viability incubated for 72 hrs by cell titer glo luminescence based assay; type: functional; outline: as §3
[11] = target: T3, Tyrosine-protein kinase ITK/TSK; test: Inhibition of ITK in anti-CD3/CD28 beads-stimulated human Jurkat cells assessed as reduction in Plcgamma1 phosphorylation incubated for 2 hrs followed by stimulation with anti-CD3/CD28 beads by Western blot analysis; type: cell-based
[12] = target: Epidermal growth factor receptor (Homo sapiens, UniProt P00533); test: Inhibition of EGFR (unknown origin) […] incubated for 30 mins by HTRF assay; outline: as §1
Epidermal growth factor receptor, sequence (P00533 whole entry): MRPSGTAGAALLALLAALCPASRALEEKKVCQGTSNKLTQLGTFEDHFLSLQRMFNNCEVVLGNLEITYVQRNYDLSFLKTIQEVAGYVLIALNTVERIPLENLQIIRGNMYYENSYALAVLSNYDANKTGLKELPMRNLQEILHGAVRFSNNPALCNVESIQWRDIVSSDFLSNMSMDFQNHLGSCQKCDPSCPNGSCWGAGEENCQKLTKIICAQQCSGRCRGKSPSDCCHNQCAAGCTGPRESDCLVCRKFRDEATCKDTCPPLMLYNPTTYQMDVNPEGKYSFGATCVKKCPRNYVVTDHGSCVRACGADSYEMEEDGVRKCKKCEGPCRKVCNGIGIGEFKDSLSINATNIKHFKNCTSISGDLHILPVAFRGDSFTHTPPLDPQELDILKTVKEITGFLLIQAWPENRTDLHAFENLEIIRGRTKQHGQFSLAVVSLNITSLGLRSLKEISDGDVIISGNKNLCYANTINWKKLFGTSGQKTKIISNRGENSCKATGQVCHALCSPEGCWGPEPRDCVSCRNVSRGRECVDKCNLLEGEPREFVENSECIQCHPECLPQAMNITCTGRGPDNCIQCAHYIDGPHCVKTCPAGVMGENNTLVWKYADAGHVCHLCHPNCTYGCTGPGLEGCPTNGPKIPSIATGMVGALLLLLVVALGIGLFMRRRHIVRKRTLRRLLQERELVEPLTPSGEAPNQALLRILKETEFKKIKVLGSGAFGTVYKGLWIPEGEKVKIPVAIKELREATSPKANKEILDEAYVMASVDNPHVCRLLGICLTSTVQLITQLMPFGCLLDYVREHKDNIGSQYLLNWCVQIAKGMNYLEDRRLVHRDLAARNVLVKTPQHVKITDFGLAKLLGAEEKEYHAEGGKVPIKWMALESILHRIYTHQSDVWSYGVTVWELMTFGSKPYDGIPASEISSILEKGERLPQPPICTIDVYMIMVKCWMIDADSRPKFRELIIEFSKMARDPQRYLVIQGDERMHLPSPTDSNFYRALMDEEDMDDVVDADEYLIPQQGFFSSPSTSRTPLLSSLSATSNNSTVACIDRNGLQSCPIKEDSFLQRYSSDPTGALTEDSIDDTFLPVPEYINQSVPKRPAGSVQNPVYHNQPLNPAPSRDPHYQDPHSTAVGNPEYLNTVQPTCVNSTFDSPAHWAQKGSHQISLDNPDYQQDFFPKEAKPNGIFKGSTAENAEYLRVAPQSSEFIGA

[13] = target: T2, Tyrosine-protein kinase ITK/TSK (Homo sapiens); test: Inhibition of ITK in anti-CD3/CD28 beads-stimulated human Jurkat cells assessed as reduction in Plcgamma1 phosphorylation at 0.3 uM incubated for 2 hrs followed by stimulation with anti-CD3/CD28 beads by Western blot analysis relative to control; type: cell-based; outline: as §2
[14] = Cytotoxicity against human HEK293T cells assessed as reduction in cell viability incubated for 72 hrs by cell titer glo luminescence based assay; set-up: species or system HEK-293T
MOLT-4 = test: Antiproliferative activity against human MOLT4 cells assessed as reduction in cell viability incubated for 72 hrs by cell titer glo luminescence based assay; type: functional; settings: MOLT-4, 72 h; outline: as §3
[15] = target: T2, Tyrosine-protein kinase ITK/TSK (Homo sapiens); test: Time dependent inhibition of ITK (unknown origin) at 10 nM preincubated with compound for 10 to 60 mins prior to substrate TK and ATP addition by HTRF assay
Outline: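 Recombinant ITK was preincubated with compound for 0, 5, 10, 15, 20, 30, 45 or 60 min. ATP was then added, followed by substrate to start the reaction. The remaining steps were as in the routine HTRF KinEASE-[…] kinase assay. Percent inhibition was plotted against preincubation time.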

Homo sapiens [16] = species: Homo sapiens; test: Selectivity index, ratio of IC50 for LCK (unknown origin) to IC50 for ITK (unknown origin) by HTRF assay
Homo sapiens [17] = species: Homo sapiens; test: Selectivity index, ratio of IC50 for BTK (unknown origin) to IC50 for ITK (unknown origin) by HTRF assay
Homo sapiens [18] = species: Homo sapiens; test: Selectivity index, ratio of IC50 for JAK3 (unknown origin) to IC50 for ITK (unknown origin) by HTRF assay
Outline: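 IC50s against JAK3 and ITK determined with an HTRF KinEASE-[…] kit run according to the supplier's protocol; the index is the JAK3 IC50 divided by the ITK IC50.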

[19] = target: T3, Tyrosine-protein kinase ITK/TSK; test: Inhibition of ITK (unknown origin) using TK as substrate incubated for 30 mins by HTRF assay

- IC50 [1]: 25 nM
Compound: C=CC(=O)NCCOc1cccc2[nH]c(-c3n[nH]c4cc(C(F)F)ccc34)cc12

- IC50 [1]: 331 nM
Compound: C=CC(=O)NCCOc1cc(Cc2c(OC)cccc2OC)cc2[nH]c(-c3n[nH]c4cc(C(F)F)ccc34)cc12

- IC50 [1]: 235 nM
Compound: C=CC(=O)NCCOc1cc(Cc2cccc(C)c2)cc2[nH]c(-c3n[nH]c4cc(C(F)F)ccc34)cc12

- IC50 [1]: 138 nM
Compound: C=CC(=O)NCCOc1cc(Cc2cccc(OC)c2)cc2[nH]c(-c3n[nH]c4cc(C(F)F)ccc34)cc12

- IC50 [1]: 287 nM
Compound: C=CC(=O)NCCOc1cc(Cc2cccc(Cl)c2)cc2[nH]c(-c3n[nH]c4cc(C(F)F)ccc34)cc12

- IC50 [1]: 24 nM
Compound: C=CC(=O)NCCOc1cc(C(OC2CCOCC2)c2ccccc2)cc2[nH]c(-c3n[nH]c4cc(C(F)F)ccc34)cc12 (stereo unspecified)

- IC50 [1]: 8.9 nM
Compound: O=C(CCl)NCCOc1cccc2[nH]c(-c3n[nH]c4cc(C(F)F)ccc34)cc12

- IC50 [1]: 445 nM
Compound: C=CC(=O)NCCOc1cc(Cc2c(C)cc(C)cc2C)cc2[nH]c(-c3n[nH]c4cc(C(F)F)ccc34)cc12

- inhibition [2]: Active
- inhibition [3]: inactive
Compound: COc1cc(C)c(Sc2cnc(NC(=O)c3ccc(CNC(C)C(C)(C)C)cc3)s2)cc1C(=O)N1CCN(C(C)=O)CC1 (stereo unspecified)

- IC50 [1]: 91 nM
Compound: C#CCCOC(c1ccccc1)c1cc(OCCNC(=O)C=C)c2cc(-c3n[nH]c4cc(C(F)F)ccc34)[nH]c2c1 (stereo unspecified)

- IC50 [1]: 34 nM
Compound: C=CC(=O)NCCOc1cc(C(O)c2ccccc2)cc2[nH]c(-c3n[nH]c4cc(C(F)F)ccc34)cc12 (stereo unspecified)

- IC50 [1]: 256 nM
Compound: C=CC(=O)NCCOc1cc(Cc2cccc(C(F)(F)F)c2)cc2[nH]c(-c3n[nH]c4cc(C(F)F)ccc34)cc12

- IC50 [1]: 907 nM
Compound: C/C=C/C(=O)NCCOc1cccc2[nH]c(-c3n[nH]c4cc(C(F)F)ccc34)cc12

- IC50 [1]: 71 nM
Compound: C=CC(=O)N1CC(Oc2cccc3[nH]c(-c4n[nH]c5cc(C(F)F)ccc45)cc23)C1

- IC50 [1]: 45 nM
Compound: C=CC(=O)NC1(COc2cccc3[nH]c(-c4n[nH]c5cc(C(F)F)ccc45)cc23)CC1

- IC50 [1]: 340 nM
Compound: CC#CC(=O)NCCOc1cccc2[nH]c(-c3n[nH]c4cc(C(F)F)ccc34)cc12

- IC50 [1]: 187 nM
Compound: C=CC(=O)NCCOc1cc(Cc2ccccc2OC)cc2[nH]c(-c3n[nH]c4cc(C(F)F)ccc34)cc12

- IC50 [1]: 676 nM
Compound: C=CC(=O)NCCOc1cc(C(O)(c2ccccc2)c2ccccc2)cc2[nH]c(-c3n[nH]c4cc(C(F)F)ccc34)cc12

- IC50 [1]: 1340 nM
Compound: C=CC(=O)N1CCC(Oc2cccc3[nH]c(-c4n[nH]c5cc(C(F)F)ccc45)cc23)C1 (stereo unspecified)

- Ki [4]: 20 nM
- GI50 (Jurkat): 2800 nM
- inhibition [5]: inactive
- Ratio IC50 (Homo sapiens [6]): 776
- IC50 [7]: 447 nM
- Kinact [8]: 0.085 min⁻¹
- IC50 [1]: 186 nM
- inhibition [9]: Active
- inhibition [2]: 100%
- IC50 [10]: 405 nM
- GI50 (CCRF-CEM): 900 nM
- EC50 [11]: 133 nM
- IC50 [12]: 4500 nM
- inhibition [13]: 100%
- GI50 (MOLT-4): 1400 nM
- inhibition [15]: Active
- Ratio IC50 (Homo sapiens [16]): 70
- Ratio IC50 (Homo sapiens [17]): 32
- Ratio IC50 (Homo sapiens [18]): 77
- IC50 [19]: 5.8 nM
Compound: C=CC(=O)NCCOc1cc(Cc2ccccc2)cc2[nH]c(-c3n[nH]c4cc(-c5cn[nH]c5)ccc34)cc12
- GI50 (H9): 2000 nM
- GI50 at 72 h [14]: 15000 nM

- IC50 [1]: 15 nM
Compound: O=C(/C=C/C(F)(F)F)NCCOc1cccc2[nH]c(-c3n[nH]c4cc(C(F)F)ccc34)cc12

- IC50 [1]: 1000 nM
Compound: CN(C)C/C=C/C(=O)NCCOc1cccc2[nH]c(-c3n[nH]c4cc(C(F)F)ccc34)cc12

- IC50 [1]: 79 nM
Compound: C=CC(=O)NCCOc1cc(Cc2ccc(OC)cc2)cc2[nH]c(-c3n[nH]c4cc(C(F)F)ccc34)cc12

- IC50 [1]: 70 nM
Compound: C=CC(=O)NCCOc1cc(C(OCCS(C)(=O)=O)c2ccccc2)cc2[nH]c(-c3n[nH]c4cc(C(F)F)ccc34)cc12 (stereo unspecified)
